Assays:
Cytochrome P450 2D6 = Cytochrome P450 2D6 (Homo sapiens, UniProt P10635); test: Inhibition of CYP2D6 in human liver microsomes assessed as reduction in dextrorphan metabolite formation incubated for 30 mins in presence of NADPH by LC-MS/MS analysis; assay type: ADME, Microsome
[1] = Half life in Sprague-Dawley rat at 10 mg/kg, po and 1 mg/kg, iv measured upto 24 hrs by LC-MS analysis; assay type: ADME, organism-based; conditions: in vivo
Procedure, shortened: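 Male Sprague-Dawley rats, two per route, single dose. IV: 1 mg/kg given as 1 mL/kg of a nominal 1 mg/mL formulation in vehicle. PO: 10 mg/kg given as 5 mL/kg of a 2 mg/mL formulation. PK parameters from noncompartmental analysis. Clearance expressed relative to rat liver blood flow of 80 mL/min/kg.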

[2] = Oral bioavailability in Beagle dog at 1 mg/kg measured upto 24 hrs by LC-MS analysis; assay type: ADME, organism-based, Canis lupus familiaris; conditions: in vivo
Tryptase = Tryptase (Homo sapiens, UniProt Q9BZJ3+Q15661+Q9NRR2); test: Inhibition of human tryptase preincubated for 5 mins followed by substrate addition by fluorometer analysis; assay type: protein assay
Procedure, shortened: (§1)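 Human proteases, typically purified from plasma, preincubated with compound for 5 min. A protease-specific fluorogenic substrate was then added and cleavage followed kinetically on a fluorometer. IC50 from a four-parameter logistic fit to the normalized rate of fluorescence increase.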

Trypsin = Trypsin (Homo sapiens, UniProt P07477+P07478+P35030); test: Inhibition of human trypsin preincubated for 5 mins followed by substrate addition by fluorometer analysis; assay type: protein assay; procedure, shortened: as §1
[3] = Thermodynamic solubility of the compound in FaSSIF at 1 mg/ml at pH 6.5 measured after 4 hrs; assay type: physicochemical; conditions: simulated gi fluid, pH 6.5, 4 h
Procedure, shortened: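 Compound (nominal 1 or 100 mg/mL as free base) added to biorelevant medium preheated to 37 °C: FaSSGF at pH 1.6 or FaSSIF at pH 6.5. Vortexed, then shaken 4 h at 37 °C (~500 rpm). Centrifuged at 15000g for 10 min at 37 °C. Supernatant diluted and quantified against calibration standards. Crystalline material used where stated.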

Cytochrome P450 2B6 = Cytochrome P450 2B6 (Homo sapiens, UniProt P20813); test: Inhibition of CYP2B6 in human liver microsomes assessed as reduction in hydroxybupropion metabolite formation incubated for 30 mins in presence of NADPH by LC-MS/MS analysis; assay type: ADME, Microsome
[4] = Apparent permeability of the compound across apical side to basolateral side in human Caco-2 cells incubated for 1 hr by LC-MS/MS analysis; conditions: caco-2, 1 h
[5] = Metabolic stability in human liver microsomes assessed as intrinsic clearance per mg of protein measured upto 60 mins in presence of NADPH regenerating system by LC-MS/MS analysis; assay type: ADME, Microsome; conditions: microsomes, 1 h
Cytochrome P450 3A4 = Cytochrome P450 3A4 (Homo sapiens, UniProt P08684); test: Inhibition of CYP3A4 in human liver microsomes assessed as reduction in 6beta-hydroxymidazolam metabolite formation using midazolam as substrate incubated for 30 mins in presence of NADPH by LC-MS/MS analysis; assay type: ADME, Microsome
[6] = target: Voltage-gated inwardly rectifying potassium channel KCNH2 (Homo sapiens, UniProt Q12809); test: Inhibition of hERG expressed in CHO cells by whole cell patch clamp assay; assay type: toxicity, cell-based
Procedure, shortened: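 hERG K+ current recorded by automated whole-cell patch clamp in CHO cells stably expressing hERG. Concentrations tested up to a maximum of 33 μM.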

Sequence of Cytochrome P450 2B6 (P20813 whole entry): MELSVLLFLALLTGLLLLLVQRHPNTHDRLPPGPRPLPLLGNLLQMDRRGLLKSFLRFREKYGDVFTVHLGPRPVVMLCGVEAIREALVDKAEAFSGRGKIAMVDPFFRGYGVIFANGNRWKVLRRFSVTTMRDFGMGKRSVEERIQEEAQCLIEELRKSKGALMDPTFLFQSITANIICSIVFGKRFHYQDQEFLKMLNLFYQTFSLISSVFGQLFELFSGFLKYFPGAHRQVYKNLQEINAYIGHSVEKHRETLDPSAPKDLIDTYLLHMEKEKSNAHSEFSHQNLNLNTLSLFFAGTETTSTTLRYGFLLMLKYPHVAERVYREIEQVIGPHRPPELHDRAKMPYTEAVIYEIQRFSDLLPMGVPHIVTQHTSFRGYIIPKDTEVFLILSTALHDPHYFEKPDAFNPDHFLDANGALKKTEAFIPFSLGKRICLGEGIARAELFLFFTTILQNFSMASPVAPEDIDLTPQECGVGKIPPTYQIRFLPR
Sequence of Cytochrome P450 3A4 (P08684 whole entry): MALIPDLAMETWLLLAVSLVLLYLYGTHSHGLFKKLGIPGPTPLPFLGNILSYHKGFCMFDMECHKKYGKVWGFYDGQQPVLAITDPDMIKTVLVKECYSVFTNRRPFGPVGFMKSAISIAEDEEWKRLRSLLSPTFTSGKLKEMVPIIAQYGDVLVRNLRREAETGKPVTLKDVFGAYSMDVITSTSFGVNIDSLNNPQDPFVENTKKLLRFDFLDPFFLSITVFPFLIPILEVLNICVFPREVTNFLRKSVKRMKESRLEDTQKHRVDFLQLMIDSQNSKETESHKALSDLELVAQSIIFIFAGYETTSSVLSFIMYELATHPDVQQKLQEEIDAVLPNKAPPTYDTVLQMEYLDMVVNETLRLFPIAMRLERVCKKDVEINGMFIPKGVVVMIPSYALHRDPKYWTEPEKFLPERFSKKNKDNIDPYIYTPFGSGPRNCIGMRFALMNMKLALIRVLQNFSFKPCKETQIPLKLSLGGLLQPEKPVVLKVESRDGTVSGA
Sequence of Voltage-gated inwardly rectifying potassium channel KCNH2 (Q12809 whole entry): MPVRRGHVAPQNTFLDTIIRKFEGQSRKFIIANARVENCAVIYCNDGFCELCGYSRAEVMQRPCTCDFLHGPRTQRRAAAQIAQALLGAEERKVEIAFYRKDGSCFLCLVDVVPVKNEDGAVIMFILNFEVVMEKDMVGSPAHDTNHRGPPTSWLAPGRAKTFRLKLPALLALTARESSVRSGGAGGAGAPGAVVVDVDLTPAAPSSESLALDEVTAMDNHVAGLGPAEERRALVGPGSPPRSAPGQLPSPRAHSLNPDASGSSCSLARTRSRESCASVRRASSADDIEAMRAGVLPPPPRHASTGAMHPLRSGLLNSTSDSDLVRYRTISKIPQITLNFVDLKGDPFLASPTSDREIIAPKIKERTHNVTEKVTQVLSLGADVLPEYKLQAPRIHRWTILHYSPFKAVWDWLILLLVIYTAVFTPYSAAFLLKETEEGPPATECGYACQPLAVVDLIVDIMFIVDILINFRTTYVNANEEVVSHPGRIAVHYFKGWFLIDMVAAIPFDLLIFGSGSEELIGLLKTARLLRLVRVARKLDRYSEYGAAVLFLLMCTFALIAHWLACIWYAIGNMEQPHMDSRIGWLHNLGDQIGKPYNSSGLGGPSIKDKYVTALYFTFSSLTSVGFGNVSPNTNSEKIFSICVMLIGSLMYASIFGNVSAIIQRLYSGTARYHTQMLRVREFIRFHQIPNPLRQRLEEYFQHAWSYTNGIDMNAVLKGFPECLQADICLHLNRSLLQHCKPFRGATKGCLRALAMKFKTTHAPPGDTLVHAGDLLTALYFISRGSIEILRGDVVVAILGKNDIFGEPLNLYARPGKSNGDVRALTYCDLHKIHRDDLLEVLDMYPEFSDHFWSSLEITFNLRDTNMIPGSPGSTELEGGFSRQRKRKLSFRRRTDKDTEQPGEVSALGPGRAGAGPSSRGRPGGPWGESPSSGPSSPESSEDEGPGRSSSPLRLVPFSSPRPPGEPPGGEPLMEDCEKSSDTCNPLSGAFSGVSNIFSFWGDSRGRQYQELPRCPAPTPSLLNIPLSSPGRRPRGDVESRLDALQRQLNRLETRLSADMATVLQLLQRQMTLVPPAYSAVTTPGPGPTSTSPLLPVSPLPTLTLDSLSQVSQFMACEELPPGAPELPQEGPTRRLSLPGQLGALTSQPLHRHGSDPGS
Sequence of Cytochrome P450 2D6 (P10635 whole entry): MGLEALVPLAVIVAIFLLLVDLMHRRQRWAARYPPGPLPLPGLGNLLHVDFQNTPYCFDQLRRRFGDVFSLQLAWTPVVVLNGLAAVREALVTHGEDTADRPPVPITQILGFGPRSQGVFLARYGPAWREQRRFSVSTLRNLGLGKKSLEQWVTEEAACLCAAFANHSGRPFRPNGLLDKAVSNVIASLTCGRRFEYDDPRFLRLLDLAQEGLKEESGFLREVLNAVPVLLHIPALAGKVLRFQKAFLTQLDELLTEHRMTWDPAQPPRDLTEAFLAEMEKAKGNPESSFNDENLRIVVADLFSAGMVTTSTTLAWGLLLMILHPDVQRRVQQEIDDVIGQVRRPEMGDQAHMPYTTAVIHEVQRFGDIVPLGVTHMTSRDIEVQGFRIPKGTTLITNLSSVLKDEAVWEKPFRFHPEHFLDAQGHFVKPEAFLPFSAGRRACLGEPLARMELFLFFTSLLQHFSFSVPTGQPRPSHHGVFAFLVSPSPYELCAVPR

For `COCc1nn(Cc2ccc(Cn3ccccc3=O)cc2)cc1C(=O)NCc1nccc(OC)c1F` [SEBETRALSTAT], the IC50 (Cytochrome P450 2D6) was greater than 25 µM, the t1/2 [1] was 1 h and the F [2] was 34%. The IC50 (Tryptase) was greater than 10 µM, the IC50 (Trypsin) was greater than 40 µM and the Therm_solubility [3] was 220 µg/mL. For the same compound, the IC50 (Cytochrome P450 2B6) was greater than 25 µM, the Papp [4] was 9 10^-6 cm/s and the microsomal intrinsic clearance [5] was 14 µL/min. It also gave an IC50 (Cytochrome P450 3A4) greater than 25 µM and an IC50 [6] greater than 33 µM.

From ChEMBL document CHEMBL5108074 (J Med Chem, 2022)
